Reference: PubChem BioAssay AID623875 (Vanderbilt Specialized Chemistry Center, 2012)
Values joined by “and” are separate entries in the source; they are usually repeats but may differ in a detail not shown here. Equal values may be shown once.

Target: Metabotropic glutamate receptor 4 (Rattus norvegicus) (UniProt P31423)
Test: rat mGlu4 positive allosteric modulators, SAR follow-up, thallium flux, HEK/GIRK cells (AID 623875)
Conditions: HEK/GIRK rat mGlu4, thallium flux fluorescence, PAM
Outline: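 System: rat mGlu4 in HEK/GIRK/M4 cells; Dosing: 10-point concentration-response series, threefold dilution steps; Incubation: 1 h dye load, ~2.5 min compound pre-agonist; Technique: thallium flux through GIRK channels, FluoZin-2 AM fluorescence; Measure: baseline-normalized fluorescence slope 5–15 s post-addition, four-parameter logistic EC50.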

Sequence of Metabotropic glutamate receptor 4 (Rattus norvegicus) (P31423 whole entry, looked up): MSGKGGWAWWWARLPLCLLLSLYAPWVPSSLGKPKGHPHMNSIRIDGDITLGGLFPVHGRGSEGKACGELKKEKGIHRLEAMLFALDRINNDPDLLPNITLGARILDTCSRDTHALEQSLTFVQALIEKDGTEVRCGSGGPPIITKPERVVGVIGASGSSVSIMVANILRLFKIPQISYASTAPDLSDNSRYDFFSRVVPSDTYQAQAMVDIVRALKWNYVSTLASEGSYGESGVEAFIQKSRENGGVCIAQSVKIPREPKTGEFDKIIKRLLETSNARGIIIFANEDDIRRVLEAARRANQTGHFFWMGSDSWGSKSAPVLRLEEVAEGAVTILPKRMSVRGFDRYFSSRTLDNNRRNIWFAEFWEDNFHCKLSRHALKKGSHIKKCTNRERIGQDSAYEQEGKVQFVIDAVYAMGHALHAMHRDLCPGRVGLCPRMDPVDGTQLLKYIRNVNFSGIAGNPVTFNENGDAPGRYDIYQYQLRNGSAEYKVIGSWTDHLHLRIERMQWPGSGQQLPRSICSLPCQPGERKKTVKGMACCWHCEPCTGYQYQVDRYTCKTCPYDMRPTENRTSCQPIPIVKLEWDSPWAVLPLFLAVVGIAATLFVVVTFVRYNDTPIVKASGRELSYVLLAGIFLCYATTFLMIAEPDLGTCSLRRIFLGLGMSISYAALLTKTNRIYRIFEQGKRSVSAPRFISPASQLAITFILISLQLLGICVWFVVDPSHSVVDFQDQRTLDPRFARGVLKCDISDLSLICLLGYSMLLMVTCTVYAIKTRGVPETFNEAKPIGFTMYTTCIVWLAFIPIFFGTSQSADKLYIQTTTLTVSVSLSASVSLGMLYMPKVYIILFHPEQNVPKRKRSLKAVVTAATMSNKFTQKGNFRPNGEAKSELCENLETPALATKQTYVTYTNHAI

Compound | EC50
Clc1ccc2nc(-c3ccccn3)[nH]c2c1 | 1020 nM
Clc1cccc(Nc2noc3cccnc23)c1 | 70 nM and 80 nM
O=C(Nc1cccc(Cl)c1)c1ccccn1 | 330 nM
COc1cc(Nc2noc3cccnc23)ccc1Cl | 1190 nM
CC(C)N(C(=O)c1ccccn1)c1cccc(Cl)c1 | 10300 nM

The next lines start with the values.

EC50 | Compound
6330 nM | COc1cc2nc(-c3ccccn3)[nH]c2cc1Cl
110 nM and 130 nM | FC(F)Oc1cccc(Nc2noc3cccnc23)c1
980 nM | O=C(Nc1ccc2cn[nH]c2c1)c1ccccn1
2120 nM | O=C(Nc1ccc2c(c1)C(=O)NC2=O)c1ccccn1
530 nM | Fc1cccc(Nc2noc3cccnc23)c1
2580 nM | Clc1cccc(Nc2ncnc3cccnc23)c1
